Data taken from ChEMBL document CHEMBL1124370 (1989).
One block for each compound: values may come before it. The source made the active and inactive calls. The rule behind the calls is not given here.

Tests used:
[1] = test system: Rattus norvegicus; test: […] inhibition of sorbitol accumulation in rat sciatic nerves at 10e-6 M concentration; NS=not significant; type: functional; settings: Sciatic nerve
Method in brief: (§1)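 Sciatic nerves were taken from male Sprague-Dawley rats (200–250 g) after CO2 euthanasia. Nerves were incubated 3 h at 37 °C under 95% air/5% CO2 in Hank's salts buffer, pH 7.4, with 50 mM glucose and (0–5)×10^-5 M compound, in triplicate. Nerve sorbitol was measured spectrofluorometrically in duplicate, and the read-out was % inhibition of sorbitol accumulation.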

[2] = target: Aldo-keto reductase family 1 member B1 (Bos taurus) (UniProt P16116); test: Inhibition of aldose reductase in partially purified bovine lens preparation at 10e-6 M.
Method in brief: (§2)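 Aldose reductase partially purified from bovine lens, with the final chromatographic step of the earlier preparation omitted. Assay run in duplicate with test compound at 1 × 10^-6 M or 1 × 10^-7 M. Reported as % inhibition of enzymatic activity.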

[3] = test system: Rattus norvegicus; test: In vivo inhibition of galactitol accumulation in the sciatic nerves of rat at a dose of 67 mg/kg/day; NS=not significant; type: functional, organism-based; settings: Sciatic nerve
[4] = test system: Rattus norvegicus; test: In vivo inhibition of galactitol accumulation in the diaphragm of rat at a dose of 67 mg/kg/day; NS =not significant; type: functional, organism-based
[5] = test system: Rattus norvegicus; test: […] inhibition of sorbitol accumulation in rat sciatic nerves at 10e-5 M concentration; type: functional, Sciatic nerve; method in brief: as §1
[6] = target: Aldo-keto reductase family 1 member B1 (Bos taurus) (UniProt P16116); test: […] inhibition of aldose reductase in partially purified bovine lens preparation at 10e-7 M concentration
Method in brief: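 Enzyme partially purified from bovine lens by a published method, with the final chromatographic step omitted. Test compound was added at 1×10^-6 or 1×10^-7 M. Assays were run in duplicate, and the read-out was % inhibition of enzymatic activity.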

[7] = test system: Rattus norvegicus; test: In vivo inhibition of galactitol accumulation in the sciatic nerves of rat at a dose of 6 mg/kg/day; type: functional; settings: Sciatic nerve
[8] = test system: Rattus norvegicus; test: […] inhibition of sorbitol accumulation in rat sciatic nerves at 5*10e-6 M concentration; type: functional, Sciatic nerve; settings: in the assay text read “In vitro” for “In vivo”
Method in brief: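 Sciatic nerves from male Sprague-Dawley rats (200–250 g), removed after CO2 euthanasia, incubated ex vivo for 3 h at 37 °C under 95% air/5% CO2 in Hank's salts buffer, pH 7.4, with 50 mM glucose and 5 × 10^-6 M test compound. Triplicate incubations; nerve sorbitol measured in duplicate by spectrofluorometric assay. Reported as % inhibition of sorbitol accumulation.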

[9] = test system: Rattus norvegicus; test: In vivo inhibition of galactitol accumulation in the diaphragm of rat vat a dose of 6 mg/kg/day; type: functional
[10] = test system: Rattus norvegicus; test: In vivo inhibition of galactitol accumulation in the sciatic nerves of rat at a dose of 100 mg/kg/day; NS=not significant; type: functional, organism-based; settings: Sciatic nerve
[11] = test system: Rattus norvegicus; test: In vivo inhibition of galactitol accumulation in the diaphragm of rat at a dose of 100 mg/kg/day; type: functional
[12] = target: Aldo-keto reductase family 1 member B1 (Bos taurus) (UniProt P16116); test: Inhibition of aldose reductase in partially purified bovine lens preparation at 10e-7 M concentration; method in brief: as §2
[13] = test system: Rattus norvegicus; test: In vivo inhibition of galactitol accumulation in the sciatic nerves of rat at a dose of 107 mg/kg/day; type: functional; settings: Sciatic nerve
[14] = test system: Rattus norvegicus; test: In vivo inhibition of sorbitol accumulation in rat sciatic nerves at 10e-6 M concentration; type: functional, Sciatic nerve; method in brief: as §1
[15] = test system: Rattus norvegicus; test: In vivo inhibition of galactitol accumulation in the diaphragm of rat at a dose of 107 mg/kg/day; type: functional
[16] = test system: Rattus norvegicus; test: In vivo inhibition of galactitol accumulation in the diaphragm of rat at a dose of 106 mg/kg/day; type: functional
[17] = test system: Rattus norvegicus; test: In vivo inhibition of galactitol accumulation in the sciatic nerves of ratat a dose of 106 mg/kg/day; type: functional; settings: Sciatic nerve
[18] = test system: Rattus norvegicus; test: In vivo inhibition of galactitol accumulation in the sciatic nerves of rat at a dose of 55 mg/kg/day; NS=not significant; type: functional, organism-based; settings: Sciatic nerve
[19] = test system: Rattus norvegicus; test: In vivo inhibition of galactitol accumulation in the diaphragm of rat. at a dose of 56 mg/kg/day; NS=not significant; type: functional, organism-based
[20] = test system: Rattus norvegicus; test: In vivo inhibition of galactitol accumulation in the sciatic nerves of rat at a dose of 4 mg/kg/day; type: functional; settings: Sciatic nerve
[21] = test system: Rattus norvegicus; test: In vivo inhibition of galactitol accumulation in the diaphragm of rat at a dose of 4 mg/kg/day; type: functional
[22] = test system: Rattus norvegicus; test: In vivo inhibition of galactitol accumulation in the sciatic nerves of rat at a dose of 50 mg/kg/day; NS=not significant; type: functional, organism-based; settings: Sciatic nerve
[23] = test system: Rattus norvegicus; test: In vivo inhibition of galactitol accumulation in the diaphragm of rat. at a dose of 50 mg/kg/day; NS=not significant; type: functional, organism-based
[24] = test system: Rattus norvegicus; test: In vivo inhibition of galactitol accumulation in the sciatic nerves of rat at a dose of 75 mg/kg/day; type: functional; settings: Sciatic nerve
[25] = test system: Rattus norvegicus; test: In vivo inhibition of galactitol accumulation in the diaphragm of ratat a dose of 75 mg/kg/day; type: functional
[26] = test system: Rattus norvegicus; test: In vivo inhibition of sorbitol accumulation in rat sciatic nerves at 5*10e-5 M concentration; type: functional, Sciatic nerve; settings: in the assay text read “In vitro” for “In vivo”; method in brief: as §1
[27] = test system: Rattus norvegicus; test: In vivo inhibition of galactitol accumulation in the diaphragm of rat. at a dose of 25 mg/kg/day; NS =not significant; type: functional, organism-based
[28] = test system: Rattus norvegicus; test: In vivo inhibition of galactitol accumulation in the sciatic nerves of rat at a dose of 25 mg/kg/day; type: functional; settings: Sciatic nerve

SMILES: COc1ccc2c(C(=O)N(CC(=O)O)C(=O)OCc3ccccc3)cccc2c1C(F)(F)F
inhibition [1]: inactive | inhibition [2]: 89% | inhibition [3]: inactive | inhibition [4]: inactive | Inhibition [5]: 28% | inhibition [6]: 66%

SMILES: COc1ccc2c(C(=S)N(C)CC(=O)O)cccc2c1C(F)(F)F [TOLRESTAT]
inhibition in vivo at 6 mg/kg/day [7]: 53% | Inhibition [8]: 76% | Inhibition [5]: 82% | inhibition in vivo at 6 mg/kg/day [9]: 80%

SMILES: COc1ccc2c(C(=O)N(CC(=O)O)C(=O)N(C)C)cccc2c1C(F)(F)F
inhibition [1]: inactive | inhibition [2]: 3% | inhibition [10]: inactive | Inhibition [5]: 34% | inhibition in vivo at 100 mg/kg/day [11]: 21%

SMILES: COc1ccc2c(C(=O)N(C=O)CC(=O)O)cccc2c1C(F)(F)F
inhibition [12]: 89% | inhibition [2]: 96% | inhibition in vivo at 107 mg/kg/day [13]: 51% | Inhibition [5]: 65% | Inhibition [14]: 42% | inhibition in vivo at 107 mg/kg/day [15]: 82%

SMILES: CSc1ccc2c(C(=O)N(C)CC(=O)O)cccc2c1C(F)(F)F
inhibition [12]: 51% | inhibition [2]: 85% | Inhibition [5]: 73% | inhibition in vivo at 106 mg/kg/day [16]: 73% | Inhibition [14]: 34% | inhibition in vivo at 106 mg/kg/day [17]: 36%

SMILES: O=C1NC(=O)[C@@]2(CCOc3ccc(F)cc32)N1 [SORBINIL]
inhibition [12]: 10% | inhibition [2]: 45% | Inhibition [8]: 74% | Inhibition [5]: 96% | inhibition in vivo at 4 mg/kg/day [20]: 55% | Inhibition [14]: 27% | inhibition in vivo at 4 mg/kg/day [21]: 69%

Second part, led by results:

inhibition [12]: 5% | inhibition [2]: 53%
SMILES: COc1ccc2c(/C(=N/S(=O)(=O)c3ccc(Br)cc3)N(C)CC(=O)O)cccc2c1C(F)(F)F
inhibition [18]: inactive | inhibition [19]: inactive

inhibition [12]: 15% | inhibition [2]: 62%
SMILES: COc1ccc2c(C(=O)N(CC(=O)O)C(=O)c3ccccc3)cccc2c1C(F)(F)F
inhibition [22]: inactive | Inhibition [5]: 31% | inhibition [23]: inactive | Inhibition [14]: 40%

inhibition [12]: 57% | inhibition [2]: 86%
SMILES: COc1ccc2c(C(=O)N(C)CC(=O)O)cccc2c1C(F)(F)F
inhibition in vivo at 75 mg/kg/day [24]: 56% | Inhibition [5]: 74% | inhibition in vivo at 75 mg/kg/day [25]: 27% | Inhibition [26]: 89% | inhibition [27]: inactive | inhibition in vivo at 25 mg/kg/day [28]: 33% | Inhibition [14]: 27%
